CHOP UPR activ: activators of apoptotic arm of unfolded protein response (CHOP); activation, % at 10 µM; AID 449763; CHO-CHOP luciferase reporter, UPR activation, luminescence; percent of tunicamycin response over DMSO baseline; hit rate 0.34% among 330,000;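 active = at 10 µM dose, activation of 40% or more, normalized to positive control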;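 note: 100% = tunicamycin at 10 µg/mL and 0% = DMSO alone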
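Test system: CHO-CHOP cells, stable luciferase reporter of PERK-eIF2a-CHOP signalling | Quantity: 500 CHO-CHOP cells per well | Buffer or medium: F12 plus 10% serum | Compound dosing: 10 µM single point, 0.5% DMSO | Schedule: 6 h compound treatment, 37 °C | Signal: Luciferase luminescence | Control set: Tunicamycin high control, DMSO low control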
XBP1 UPR activ: activators of adaptive arm of unfolded protein response (XBP1); hit rate 0.33% among 330,000; activation, % at 20 µM; CHO-XBP1 luciferase reporter, IRE1-XBP1 UPR activation, luminescence; percent of tunicamycin response, DMSO as zero;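 active = versus positive control, 20 µM dose yields 30% or more activation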;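 note: 100% = tunicamycin at 10 µg/mL and 0% = DMSO only wells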
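Material – CHO cell line with stable XBP1 luciferase reporter · Buffer or medium – F12 plus 10% FBS · Compound – single point, 20 µM final compound, 1% DMSO · Schedule – 16-18 h cell attachment at 37 °C, then 6 h compound exposure · Signal – Steady-Glo luminescence read · Benchmarks – high control tunicamycin 10 µg/mL final, low control DMSO vehicle only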
CHOP inh: inhibitors of CHOP induction in ER stress response | CHO-K1 CHOP-promoter luciferase, tunicamycin-induced, 15-18 h | inhibition, % at 10 µM | hit rate 3.8% among 220,000;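 active = compounds that reduced the stress-induced luciferase reporter signal by more than about 70% of percent inhibition, limit read from the data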;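 note: 0% = tunicamycin plus vehicle and 100% = wells without tunicamycin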
A1 inh: inhibitors of the anti-apoptotic protein A1, read as caspase activation; MEF A1-2A-BIM cells, Caspase-Glo 3/7 luminescence, 3 h; percent of clofoctol response, vehicle zero; caspase activation, % (test concentration not listed); hit rate 0.066% among 330,000; AID 2462;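 active = over half of replicate activation scores above 10%, or exactly half above 10 with the replicate mean above 10; inconclusive = replicate mean below 10 yet half the replicates above 10; inactive = over half of replicates below 10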
UPR CHOP confirm: apoptotic UPR (CHOP) activation, confirmed; hit rate 64% among 1,000; CHO-CHOP cells, CHOP-luciferase reporter luminescence; percent of tunicamycin response, DMSO as zero; AID 463112; shares compounds with CHOP UPR activ; activation, % at 10 µM; in the data active = activation above about 33%;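 note: 0% = DMSO wells and 100% = tunicamycin 10 µg/mL wells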
XBP1 UPR conf: confirmation of adaptive unfolded protein response (XBP1) activators; CHO-XBP1 IRE1-XBP1 luciferase reporter, luminescence; hit rate 63% among 1,000; activation, % at 20 µM; AID 485299; shares compounds with XBP1 UPR activ;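 active = reporter signal at least 30% of the positive control's activation in two or more of four replicate wells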;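 note: plate controls were DMSO negative control for no effect and tunicamycin 10 µg/mL positive control for full effect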
The depositor's hits bear a star; ? = inconclusive; . = not tested or not shown. Shown is part of a subset that was picked to be rich in hits.

SMILES	CHOP UPR activ	XBP1 UPR activ	CHOP inh	A1 inh	UPR CHOP confirm	XBP1 UPR conf
CCN(CC)c1ccc(/C=C2\C(=O)N(c3nnc(C)c(=O)[nH]3)N=C2C)cc1	221*	-1	-150	0	832*	.
COc1cccc(OCC(O)CN2CCN(C(c3ccccc3)c3ccccc3)CC2)c1 (configuration not stated)	0	0	.	1	.	.
CN(Cc1nc(-c2cccc(Cl)c2)no1)C1CCOCC1	6	2	-14	-1	.	.
NS(=O)(=O)c1ccc(N/N=C/c2cn(-c3ccccc3)nc2-c2ccccc2)c([N+](=O)[O-])c1	104*	78*	10	5.8*	0	75*
Cc1ccc2oc(C(Cl)(Cl)Cl)cc(=O)c2c1	7	112*	64	-1	.	121*
N=c1c(-c2nc3ccccc3[nH]2)cc(C(=O)c2ccco2)nn1-c1ccccc1	153*	33*	-123	0	148*	28
CCC(=O)N1c2ccc(S(=O)(=O)CCC(=O)NCc3cccs3)cc2CC1C (configuration not stated)	-1	1	-41	0	.	.
Cn1c(O)c(/C=C2\C=Nc3ccccc32)sc1=Nc1ccc(C(=O)O)cc1	3	-1	16	1	.	.
CCOC(=O)c1cnc(Nc2nc3ccccc3o2)nc1CSC(=S)N(CC)CC	127*	33*	-90	0	122*	21
O=C(Nc1cccc2ccccc12)c1ccc(Br)o1	.	.	-4	.	.	.
O=C(CSc1nnc2ccccn12)NC(=O)c1ccccc1	1	-1	.	1	.	.
CCN(CC)c1ccc2c(Cl)c(Br)c(=O)oc2c1	194*	1	94*	1	18	.
O=c1[nH]nc(Cc2ccc(Cl)cc2)c2ccccc12	2	-1	54	0	.	.
CC(C)Cc1nc2oc3c(N4CCN(CCO)CC4)ncnc3c2c2c1CCCC2	44*	6	57	-1	-1	.
Cc1ccc(N=C(NOC(=O)c2ccccc2)c2nonc2N)c(C)c1	0	0	53	1	.	.
Cc1oc(C(C)(C)C)cc1C(=O)Nc1ccc(N2CCOCC2)cc1	-1	-3	17	0	.	.
CCc1cccc(OCCCCN(CC)CC)c1	1	-2	17	-1	.	.
NNC(=O)c1ccccc1CO	-1	-4	.	0	.	.
CCOC(=O)N1CCN(S(=O)(=O)c2ccc(C(=O)Nc3nnc(C4CC4)o3)cc2)CC1	0	-1	13	?	.	.
Cc1cc(C)nc(SCc2ccc(C(=O)N/N=C/c3cccc(O)c3O)cc2)n1	140*	53*	-5	1	77*	52*
COc1ccc(C(c2c(C)[nH]n(C(N)=S)c2=O)C(C#N)C#N)cc1 (configuration not stated)	62*	2	-59	0	56*	.
CCOc1cc(/C=C2/C(=N)N3C=CSC3=NC2=O)ccc1OCCCOc1ccccc1C	78*	265*	85*	41*	36*	134*
O=C(Cn1c2ccccc2c(=O)c2ccccc21)Nc1ccccc1F	0	0	23	-1	.	.
Cc1cc(C)nc(-n2nc(C)cc2Nc2ccccc2)n1	59*	17	-37	1	5	.
Cc1cccnc1Nc1nc(-c2ccc(O)c(O)c2)cs1	155*	30*	-8	-2	114*	43*
SMILES	CHOP UPR activ	XBP1 UPR activ	CHOP inh	A1 inh	UPR CHOP confirm	XBP1 UPR conf
CCOC(=O)c1cc(-c2ccccc2)sc1NC(=O)CSc1nnc(N)s1	1	0	-5	1	.	.
CSc1nsc(SC)c1C(=O)Nc1ccc(Cl)cc1	0	-1	19	1	.	.
CC(C)c1ccc(C2C3=C(COC3=O)Nc3cc4c(cc32)OCO4)cc1 (configuration not stated)	4	43*	-25	1	.	93*
COc1cc(C(=O)Sc2ccc(Cl)cc2)cc(OC)c1OC	55*	21	62	0	73*	.
CC1Oc2ccccc2OC1C(=O)Nc1nccs1 (configuration not stated)	2	29	.	0	.	.
Oc1cccc(C2c3[nH]c4ccccc4c3CCN2Cc2ccoc2)c1 (configuration not stated)	1	-2	18	1	.	.
CCOc1ccc(NC(=O)CSc2ncc(-c3ccc(F)cc3)n2Cc2ccco2)cc1	-2	-3	42	1	.	.
CCc1ccc(N2C(=O)C(Cl)=C(Nc3ccc(C(=O)N4CCCC4)cc3)C2=O)cc1	104*	-6	.	-2	0	.
O=c1[nH]c(-c2ccc(-c3cccc(Cl)c3)o2)nc2ccccc12	74*	92*	.	-5	105*	176*
COc1cccc(Nc2nnc(SCn3nnc4ccccc4c3=O)s2)c1	0	0	23	0	.	.
CCc1nnc(NC(=O)c2nc(S(=O)(=O)Cc3ccccc3)ncc2Cl)s1	59*	-9	.	?	13	.
Cc1noc2ncnc(Sc3ccc(Cl)cc3)c12	188*	-6	-7	1	118*	.
O=C(Nc1ccc(Cc2ccncc2)cc1)c1ccc([N+](=O)[O-])o1	63*	-5	.	1	78*	.
COc1cc(OC)c2c(-c3ccccc3)cc(=O)oc2c1C(CCN1CCCC1)c1ccc2c(c1)OCO2 (configuration not stated)	3	6	-24	0	.	.
Clc1ccccc1CNc1ncnc2nc[nH]c12	0	-1	18	0	.	.
Cc1cc(C)cc(NC(=O)COC(=O)CCC2CCCC2)c1	1	0	.	.	.	.
CCSc1nnc(NC(=O)c2nc(S(=O)(=O)Cc3ccc(F)cc3)ncc2Cl)s1	25	-8	.	3	.	.
COc1ccc(C2C3=C(CC(C)(C)CC3=O)Oc3ncn(Cc4ccco4)c(=N)c32)cc1 (configuration not stated)	44*	0	38	0	0	.
COc1cccc(-c2c(-c3cc(OC)cc(OC)c3)n(C)c3ccc(-c4cnc(N5CCOCC5)nc4)cc23)c1	104*	124*	.	0	28	93*
